{"source": "ChEMBL document CHEMBL4028906", "about": "“Allosteric Inhibitors of SHP2 with Therapeutic Potential for Cancer Treatment” (J Med Chem, 2017)", "biological_target": "T1, Tyrosine-protein phosphatase non-receptor type 11 (Homo sapiens) (UniProt Q06124)", "T1 sequence (whole entry)": "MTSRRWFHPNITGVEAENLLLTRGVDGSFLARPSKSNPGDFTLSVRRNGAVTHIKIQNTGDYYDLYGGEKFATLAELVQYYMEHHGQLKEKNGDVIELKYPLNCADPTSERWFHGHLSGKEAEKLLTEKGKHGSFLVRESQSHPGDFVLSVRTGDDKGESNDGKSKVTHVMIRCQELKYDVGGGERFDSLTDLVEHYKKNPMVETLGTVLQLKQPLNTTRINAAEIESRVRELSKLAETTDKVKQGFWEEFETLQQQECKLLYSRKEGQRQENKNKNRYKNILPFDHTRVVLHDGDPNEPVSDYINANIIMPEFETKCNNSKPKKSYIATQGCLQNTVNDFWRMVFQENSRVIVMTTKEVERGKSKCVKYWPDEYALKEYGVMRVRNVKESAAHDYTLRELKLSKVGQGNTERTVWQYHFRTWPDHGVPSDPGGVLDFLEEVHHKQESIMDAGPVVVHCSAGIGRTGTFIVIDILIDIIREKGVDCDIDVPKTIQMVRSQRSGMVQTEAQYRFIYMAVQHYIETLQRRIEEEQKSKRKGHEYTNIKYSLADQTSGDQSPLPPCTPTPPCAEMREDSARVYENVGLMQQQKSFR", "assay": "Allosteric inhibition of SHP2 in human SF268 cells assessed as upregulation of YAP phosphorylation up to 20 uM after 2 hrs by Western blot analysis", "type": "cell-based", "outline": "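SF268 cells given DMSO or inhibitor for 2 h. YAP immunoprecipitated and immunoblotted with pY-100 phosphotyrosine antibody, which detects the single YXXP tyrosine Y357.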", "note": "The source made the active and inactive calls. The rule behind the calls is not given here."}
{"smiles": "CC1(N)CCN(c2nc(-c3ccc4cc(Br)ccc4c3)cs2)CC1", "values": [{"measurement": "inhibition", "result": "Active"}]}
